Assay results collected from several papers.
Target: Serine/threonine-protein kinase PknB (pknB, Mycobacterium tuberculosis, UniProt P9WI81)

| SMILES | effect on | technique | concentration | remaining binding |
| --- | --- | --- | --- | --- |
| FC(F)(F)Oc1cccc(-c2cnc3ccc(-c4ccncc4)nn23)c1 | cell-free assay | competition with immobilised ligand | 5 µM | 31% |
| O=C(Nc1c[nH]nc1C(=O)NC1CCNCC1)c1cc(F)cc(F)c1 | binding | competition with immobilised ligand | 1 µM | 100% |
| Cc1nn(C)cc1-c1nc2c(N3CCN(Cc4ccc(Cl)cc4)CC3)c(Cl)cnc2[nH]1 | binding | competition with immobilised ligand | 1 µM | 56% |
| O=C(NCCCC1CCCCC1)c1ccc(CNC(=O)c2cnn(-c3ccccc3)c2C(F)(F)F)cc1 | cell-free assay | competition with immobilised ligand | 0.1 µM | 100% |
| CNC(=O)[C@@H]1CC[C@@H](n2c(-c3ccc4cnccc4c3)nc3ccc(C(=O)NCc4cccc(C(N)=O)c4)cc32)C1 | binding | competition with immobilised ligand | 1 µM | 96% |
| Nc1ncc2c(n1)-c1c([nH]c3ccc(C#CC4CC4)cc13)CCCC2 | binding | competition with immobilised ligand | 1 µM | 90% |
| c1cncc(-c2cccc(Nc3nccc(NC4CCCCC4)n3)c2)c1 | binding | competition with immobilised ligand | 10 µM | 89% |
| CN(CCCC(F)(F)F)c1nccc(-c2cnn3ncccc23)n1 | binding | – | 1 µM | 89% |
| COc1ccc2c(c1)O[C@@H](c1ccc(OC)c(OC)c1)C[C@H]2NC(=O)C1(c2ccc3c(c2)OC(F)(F)O3)CC1 | cell-free assay | competition with immobilised ligand | 1 µM | 85% |
| N[C@@H]1CCN(c2nccc(-c3cnn4ncccc34)n2)C1 | binding | – | 1 µM | 100% |
| CCN1CCN(Cc2ccc(C(=O)Nc3ccc(C)c(Oc4ccc5c(c4)CC(=O)N5)c3)cc2C(F)(F)F)CC1 | binding | competition with immobilised ligand | 1 µM | 100% |
| COc1cc(-c2cn(C3CCc4c(F)cccc4N(CC(F)(F)F)C3=O)nn2)ccc1-n1cnc(C)c1 (stereo not drawn) | cell-free assay | competition with immobilised ligand | 1 µM | 82% |
| COc1ccnn2ncc(-c3ccnc(N(C)C)n3)c12 | binding | – | 1 µM | 100% |
| O=C(Nc1cccnn1)N1CCC(=Cc2cccc(Oc3ccc(C(F)(F)F)cn3)c2)CC1 | cell-free assay | competition with immobilised ligand | 1 µM | 95% |
| F[C@@H]1CCN(c2nccc(-c3cnn4ncccc34)n2)C1 | binding | – | 1 µM | 100% |
